Screens: PubChem, Sanford-Burnham Center for Chemical Genomics
Sampled rows, rich in hits. Any-hit rate of the full collection: about 1.5%.
CXCR6 inh: blocks human CXCR6 beta-arrestin recruitment; O00574; CHO-K1 PathHunter CXCR6 beta-arrestin, luminescence; inhibition, % at 20 µM; hit rate 0.36% among 360,000; in the data active means inhibition above about 34%, passing the limit was not always enough;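 further: antagonist mode with CXCL16 agonist at 10 nM final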
Target sequence (O00574 whole entry, looked up): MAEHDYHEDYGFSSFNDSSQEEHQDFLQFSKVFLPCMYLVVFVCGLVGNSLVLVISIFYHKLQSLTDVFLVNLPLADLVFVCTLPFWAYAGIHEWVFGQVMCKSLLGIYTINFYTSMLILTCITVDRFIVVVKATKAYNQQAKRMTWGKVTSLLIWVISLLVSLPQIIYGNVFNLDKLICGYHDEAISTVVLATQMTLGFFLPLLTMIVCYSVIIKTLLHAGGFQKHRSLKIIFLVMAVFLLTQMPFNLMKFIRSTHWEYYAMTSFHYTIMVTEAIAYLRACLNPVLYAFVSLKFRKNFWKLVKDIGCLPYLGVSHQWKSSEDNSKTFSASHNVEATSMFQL
CCR6 antagonist: blocks CCL20-driven beta-arrestin recruitment at human CCR6; P51684; CHO-K1 CCR6 PathHunter beta-arrestin, luminescence, CCL20-stimulated; inhibition, % at 20 µM; hit rate 0.49% among 340,000; AID 493098;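 active means compounds whose inhibition of the agonist-driven luminescence signal at 20 µM reaches about 50%, limit read from the data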;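 further: cells stimulated with CCL20 at 14 nM final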
APJ antag: antagonists of human APJ apelin receptor; P35414; CHO-K1 APJ beta-arrestin complementation, luminescence; inhibition, % at 20 µM; hit rate 0.32% among 330,000; AID 2521;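 active means inhibition above about 40% at 20 µM, limit read from the data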;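 further: cells challenged with 10 nM apelin-13 agonist together with compound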
EBI2 block: EBI2 (human) antagonism; EBI2 beta-arrestin recruitment, luminescence, 7a,25-OHC stimulated; inhibition, % at 5 µM; hit rate 0.81% among 360,000; in the data active means inhibition above about 38%;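 further: enzyme fragment complementation signal reports receptor beta-arrestin coupling in cells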
APJ ag: agonists of human APJ apelin receptor | CHO-K1 APJ PathHunter beta-arrestin, luminescence; 0% DMSO wells, 100% apelin | activation, % at 20 µM | hit rate 0.11% among 330,000 | AID 2520;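 active means activation more than six SD over the plate average, tested at 20 µM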
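assay system = CHO-K1 APJ beta-arrestin complementation cell line | input = cell density 1000 per well | dosing = compound 20 µM once, DMSO 1% | timing = compound 90 min 25 °C, reagent 1 h | measured by = luminescence from split beta-galactosidase complementation, Galacton Star/Emerald II substrate | read-out basis = APJ agonist activity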
EBI2 conf: confirmation of human EBI2 receptor antagonists | shares compounds with EBI2 block | EBI2 beta-arrestin luminescence, 7a,25-OHC antagonism | inhibition, % at 5 µM | hit rate 29% among 2,400 | AID 651997;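 active means inhibition of at least 50%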
EBI2 agonist: counter-screen for EBI2 antagonists: EBI2 agonist activity; shares compounds with EBI2 block; EBI2-expressing cells, agonist mode, luminescence, 60 min; 0% vehicle, 100% 7α,25-dihydroxycholesterol control; activation, % at 5 µM; 2,400 tested, under 10 active; AID 652000;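 active means activation of at least 50%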
bGal counter: inhibits E. coli beta-galactosidase, counter-screen for EBI2 antagonists; shares compounds with EBI2 block; purified beta-galactosidase, luminescent Galacton Star, 15 min; inhibition, % at 5 µM; hit rate 1% among 2,400;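 active means replicate-average signal at least 3 plate SD below neutral wells, shown as high inhibition, flagging enzyme-inhibiting false positives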;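 further: higher means stronger loss of beta-gal luminescence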
Hits are given with their value; – = inactive; · = no result shown.

SMILES	CXCR6 inh	CCR6 antagonist	APJ antag	EBI2 block	APJ ag	EBI2 conf	EBI2 agonist	bGal counter
CCOc1ccc(NC(=S)Nc2ccc(Br)cc2Cl)cc1	–	–	–	68	–	–	–	–
O=C(/C=C/c1ccc2ccccc2n1)N1CCN(S(=O)(=O)c2ccc(F)cc2)CC1	–	–	–	50.0	–	–	–	–
COCCCN1C(=O)C(CC(=O)NCc2cccs2)CC(C(=O)N(C(C)C)C(C)C)=C1C (stereo not given)	–	·	·	–	·	·	·	·
CC(C)[C@H](NS(=O)(=O)c1ccccc1)C(=O)OCC(=O)Nc1cccc(S(N)(=O)=O)c1	–	–	–	–	–	·	·	·
O=C(/C=C/c1ccc2ccccc2n1)N1CCN(c2ccccc2)CC1	–	–	–	–	–	·	·	·
CCCN1CCN(C(=O)c2ccc3[nH]c(C)c(C)c3c2)CC1	–	·	·	73	·	–	–	–
O=C(CCCOc1ccccc1)N1CCN(S(=O)(=O)c2ccccc2)CC1	–	–	–	46	–	–	–	–
COc1cc2nc(Cl)nc(N3CCN(C)CC3)c2cc1OC	·	·	–	·	–	·	·	·
O=C(NNC(=S)NC(=O)c1sc2ccccc2c1Cl)c1ccc(Cl)cc1	–	–	–	–	–	·	·	·
Cc1ccc(NC(=O)N2CCC(c3ccccc3)C2)cc1C (stereo not given)	–	–	–	72.9	–	62.8	–	–
O=C(NC1CCCC1)c1cc(COc2ccc3ncccc3c2)on1	–	–	–	–	–	·	·	·
COc1ccc2[nH]c(=O)c(C(c3nnnn3C3CCCC3)N(C)C3CCCCC3)cc2c1 (stereo not given)	–	–	–	62	–	–	–	–
Cc1nc(SC(C)C(=O)c2c(N)n(C)c(=O)n(C)c2=O)c2c(C)c(C)sc2n1 (stereo not given)	–	–	–	46.7	–	51.2	–	–
COc1ccc(CCC(=O)N2CCN(S(=O)(=O)c3ccc4ccccc4c3)CC2)cc1	–	–	–	64.0	–	–	–	–
CCc1ccc(/C=C/C(=O)c2ccc(N3CCOCC3)cc2)cc1	–	–	–	83	–	53	–	–
O=C(CN1CCCCCC1)Nc1ccccc1Cl	–	–	–	–	–	·	·	·
CCOc1ccc(Br)cc1C(=S)N1CCCC1	–	–	–	–	–	·	·	·
Cc1cc(F)ccc1-c1cc(C(=O)N2CCN(c3ccncc3)CC2)[nH]n1	–	·	·	–	·	·	·	·
CC(C)CCNC(=O)/C=C/c1ccc(Br)cc1	–	–	–	47.4	–	–	–	–
Cn1c(CC(=O)NNC(=O)c2ccc(Cl)nc2)nc2ccccc21	–	–	–	–	–	·	·	·
CCOc1ccc(S(=O)(=O)c2c(C(=O)c3ccc(C)cc3)cnc3cc4c(cc23)OCCO4)cc1	–	–	–	47	–	–	–	–
COc1cc(CN(C)C)cc(C=O)c1O	–	–	–	–	–	·	·	·
O=C(O)c1ccc(/C=C2/SC(=S)N(Cc3ccccc3)C2=O)cc1	–	–	·	–	·	·	·	·
CC(NC(=O)C(=O)NCCc1c[nH]c2ccccc12)c1ccccc1 (stereo not given)	–	–	–	60.8	–	–	–	–
COc1ccc([C@H]2CC(=O)C=C(c3ccc(OC)c(F)c3)C2)cc1	–	–	–	51.1	–	–	–	–
SMILES	CXCR6 inh	CCR6 antagonist	APJ antag	EBI2 block	APJ ag	EBI2 conf	EBI2 agonist	bGal counter
COc1ccc(CCN(CC(=O)NC(C)(C)C)C(=O)Cn2nnc(-c3ccc(C)o3)n2)cc1OC	–	–	–	–	–	·	·	·
CCOc1cc(/C=C2/SC(=Nc3ccccc3)N(Cc3cccnc3)C2=O)ccc1OCC#N	–	–	–	48	–	–	–	–
CCCCn1c2ccc(F)cc2c2nnc(SCCN3CCCCC3)nc21	–	–	–	57.5	–	–	–	–
CC(=Cc1ccccc1)C(=O)c1ccccc1	–	·	·	–	·	·	·	·
O=S1(=O)CC(N2CCN(c3ccccn3)CC2)CN1C1CCCCC1 (stereo not given)	–	·	·	–	·	·	·	·
Cc1cccc(C2CC3(CC(C)(C)NC(=S)N3)Oc3cc(O)ccc32)c1 (stereo not given)	–	–	–	–	–	·	·	·
Cc1cc(NC(=O)CSc2nc3sc4c(c3c(=O)n2C)CCCC4)no1	–	–	–	–	–	·	·	·
COc1ccc(CCC(=O)N2CCN(S(=O)(=O)c3ccc(OC(F)(F)F)cc3)CC2)cc1	–	–	–	53.5	–	–	–	–
Cc1csc(NC(=O)C2(C)CCN2C(=O)C(C)C)c1C#N (stereo not given)	–	·	·	–	·	·	·	·
O=C(Nc1ccc2c(c1)OCCO2)C(CCc1ccccc1)N1CCN(C/C=C/c2ccccc2)CC1 (stereo not given)	–	·	·	43.7	·	–	–	–
COc1ccc(N2CCN(C(=O)c3ccc4c(c3)CC(c3ccccc3)OC4=O)CC2)cc1 (stereo not given)	–	–	–	91	–	78	–	–
CCOc1ccc(NC(=S)Nc2ccc(OCc3ccccc3)cc2)cc1	–	–	–	58	–	–	–	–
CN(C(=O)c1cccc(C(F)(F)F)c1)C1CCCc2ccccc21 (stereo not given)	–	–	–	–	–	·	·	·
O=C(Cc1ccccc1)NC(=S)Nc1ccc2oc(-c3ccccc3F)nc2c1	–	–	–	38.9	–	–	–	–
O=C1ON=C(c2ccccc2)/C1=C/c1ccccc1	–	–	–	–	–	·	·	·
CCN(c1ccc(NC(=O)COC(=O)c2ccc([N+](=O)[O-])o2)cc1)C(C)C	–	–	–	–	–	·	·	·
CC(C)C[C@@H](CN1CCC[C@@H]1CN1C(=S)NC[C@@H]1Cc1ccc(O)cc1)N1C[C@H](Cc2ccc(O)cc2)N(CCc2ccccc2)C1=S	–	·	·	74	·	–	–	–
S=c1[nH]nc(-c2cc(-c3ccccc3)n[nH]2)n1/N=C/C(Br)=C/c1ccccc1	–	–	–	52.3	–	–	–	–
O=C(COc1ccc(Br)cc1)N1CCc2ccccc2C1	–	–	–	58.3	–	73.4	–	–
CCOC(=O)N1CCN(C(=O)COc2ccc(Cl)c(C)c2)CC1	–	–	–	86.3	–	54.2	–	–
